Compounds with a hit are over-represented: about 3.8% of the library has one in this group of screens.
RAM inhibit = yeast RAM network inhibition. inhibition, % at 50 µM. hit rate 1.8% among 190,000. S. cerevisiae dse1pr::URA3 reporter, 5-FOA growth OD615, 2 d; analog-sensitive cbk1-as2 kinase mutant strain;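 active = inhibition above a set limit, 3 SD over mean compound inhibition, cut at about 8.4% in these data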;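 note: 0% = DMSO-only wells with no growth and 100% = 10 µM 1-NA-PP1 full growth; inhibition rescues growth on 5-FOA so higher OD means more RAM inhibition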
Yeast life ext = yeast lifespan extension; inhibition of the nicotinamide effect, % at 10 µM; S. cerevisiae growth with nicotinamide, OD615; deaD strain in restrictive glucose medium; AID 775; hit rate 0.68% among 130,000;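 active = inhibition above a set limit, placed 3 SD over the median of all compounds, cut at about 26% in these data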;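 note: 0% = nicotinamide-treated wells and 100% = cells grown without nicotinamide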
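System: DeaD-strain S. cerevisiae / Buffer or medium: CSMM-D, restrictive glucose (dextrose) synthetic minimal medium / Probe or stimulus: nicotinamide, 1.5 mM, co-present with compound / Compound: one concentration, 10 µM, DMSO 0.25% / Incubation: 48 h compound exposure at 30 °C, humidified / Technique: optical density (absorbance) at 615 nm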
sdo1 growth = restores growth of sdo1-depleted yeast; S. cerevisiae sdo1-depleted JHY4D growth rescue, OD600 30 h; hits give high values; pdr5 snq2 efflux-pump mutant strain; z-score at 10 µM; hit rate 0.21% among 140,000; AID 817;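 active = z-score above 3 at both the 24 hr and the 30 hr optical density reads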;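 note: z-score against mean and SD of all compound wells on the same plate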
Measles CPE = protection of cells from measles virus; hit rate 1.5% among 140,000; Measles virus-infected cells, CPE protection, absorbance; protection (pct of control), % at 4 µM; AID 841; in the data active = protection mostly above about 24%, no sharp cut-off; inactive = mostly below about 26%
BB579 growth dn = chemicals that inhibit yeast BB579 growth in restrictive medium (lifespan-shortening candidates). AID 804. hit rate 0.51% among 140,000. inhibition, % at 10 µM. S. cerevisiae BB579 growth, OD615, 48 h;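 active = inhibition above a set limit, 3 SD over the mean compound inhibition, cut at about 44% in these data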
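test system = yeast BB579 (DeaD) | buffer or medium = restrictive CSMM-D medium | doses = single compound dose of 10 µM, 0.25% DMSO final | times = 4 h preincubation and 48 h exposure at 30 °C | technique = culture absorbance at 615 nm | benchmarks = amphotericin B 10 µg/mL, positive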
Starred values were filed as active, the others as inactive; / = no result given; [ ] = dose if it differs, or a comment.

SMILES	RAM inhibit	Yeast life ext	sdo1 growth	Measles CPE	BB579 growth dn
O=C(CSc1nnc(-c2cccnc2)s1)Nc1cccc(C(=O)O)c1	10*	6	1.1	2	-46
Cc1ccc(-c2nnc3n2N=C(c2ccccc2)CS3)cc1	4	-11	-1.7	19	-25
O=C(OCc1nc2ccccc2s1)C1CCN(S(=O)(=O)c2cccs2)CC1	9.9*	0	0.64	3	-31
CCOC(=O)CSc1nc2ccccc2c(=O)n1CC	0	-4	-0.63	5	-15
O=C(CN(Cc1ccco1)C(=O)CNS(=O)(=O)c1ccc(F)cc1)NCCc1ccccc1	5	3	0.7	39*	-8
CCOC(=O)C1=C(CC)OC(N)=C(C#N)C1c1ccc(NC(C)=O)cc1 (centres undefined)	2	2	-0.81	31*	-38
COc1ccc(-n2nc(C(=O)NCC(=O)NCc3ccc(F)cc3)c3ccccc3c2=O)c(OC)c1	6	-30	-0.84	87*	-49
CC(C)(C)c1ccc(C2CC2C(=O)N/N=C\c2cc3ccccc3nc2Cl)cc1 (centres undefined)	1	-12	0.6	51*	-18
COc1ccc(NC(=O)CN2CCN(C3c4ccccc4-c4ccccc43)CC2)cc1	2	-20	-1.6	5	-10
O=C(NN=C1CCN(Cc2ccccc2)CC1)C(O)c1ccccc1 (centres undefined)	1	2	-0.59	5	-42
CCOC(=O)c1c(C)oc2c1c(C(c1ccccc1)N1CCOCC1)c(O)c1ccccc12 (centres undefined)	3	24	-2.6	21	-23
O=C(NCc1ccco1)C(c1ccccc1)N(Cc1ccccc1)C(=O)Cn1nnc2ccccc21 (centres undefined)	5	/	0.47	41*	-29
CCCN(CC1CC1)C(=O)COC(=O)c1[nH]c(C)c(C(=O)OCC)c1C	2	-9	0.06	2	1
CN(C)Cc1ccccc1Cc1ccccc1	0	9	0.45	38*	-16
Cc1ccccc1OCc1nc(-c2ccc(NC(=O)c3ccco3)cc2)no1	3	-8	-1.6	71*	-39
FC(F)(F)c1cccc(NCc2cn3cccnc3n2)c1	1	-21	1.2	55*	-38
COc1ccc(CCn2cnc(=O)c(C#N)c2C)cc1OC	1	/	/	/	/
C#CCOCCOCCOCCNc1nc(N2CCN(C(=O)[C@H](CCCCN)n3cc([C@@H](N)CO)nn3)CC2)nc(N2CCN(C(=O)[C@H](Cc3cc4ccccc4[nH]3)n3cc([C@@H](N)CC(C)C)nn3)CC2)n1	1	/	/	/	/
Cc1nn(-c2ccccc2)c(Cl)c1/C=N/NC(=O)c1cccnc1	1	-3	0.24	44*	-45
O=c1c2c3c(sc2nc2n1CCC2)CCCCC3	-2	/	/	/	/
COc1ccc2c(c1)O[C@H](c1ccc3c(c1)OCO3)[C@@H](O)C2=O	-1	-1	0.17	27*	3
O=C(CSc1nnc(-c2ccccc2Br)o1)Nc1cccc2ccccc12	5	-3	-0.36	6	-33
Oc1c(N=Nc2ccccn2)ccc2ccccc12	1	-12	-0.03	3	96*
COCCNc1nnc(SCC(=O)c2ccc3c(c2)OCO3)s1	3	-5	0.47	29	19
CCCCSc1nnc([C@H](C)NC(=O)OC(C)(C)C)o1	-1	-6	0.3	18	-26
SMILES	RAM inhibit	Yeast life ext	sdo1 growth	Measles CPE	BB579 growth dn
CCOCC(=O)Nc1nc2ccc(S(C)(=O)=O)cc2s1	1	-20	2.3	10	-20
COc1ccc(-c2nn3c(-c4ccccc4)nnc3s2)cc1	6	-8	-2.4	14	-23
CN(C(=O)CSc1nnc(-c2ccccc2)o1)c1c(N)n(Cc2ccccc2)c(=O)[nH]c1=O	2	/	/	/	/
COc1cccc(N/C(SCc2cccc([N+](=O)[O-])c2)=C(/C#N)C(N)=O)c1	8.5*	/	/	/	/
N#C/C(=C\c1ccccc1)c1nc2ncccc2[nH]1	1	-9	0.46	56*	-32
Clc1cc(Cl)c(OCc2nc(-c3ccccn3)no2)cc1Cl	11*	-1	-0.79	4	-68
Cc1c(C(=O)N/N=C/c2ccc(Cl)cc2)[nH]c2ccc(Cl)cc12	8.5*	4	-1.1	2	-51
COc1ccc(N/C=C/C(=O)c2sc(-c3ccccc3)nc2C)cc1	9.5*	-11	-0.42	3	-42
COc1cccc(N=C2SC(C(=O)Nc3ccccc3F)CC(=O)N2C)c1 (centres undefined)	5	-4	-0.07	18	-20
O=C(ONC1=NCCCCC1)c1c(F)cccc1F	-1	-6	-2.6	1	14
c1ccc(-c2nc(CSc3nnc(-c4cccs4)o3)cs2)cc1	9.9*	-9	-1.9[9.8 µM]	23	-44
O=S(=O)(c1ccc(Cl)s1)N1CCC(Cc2ccccc2)CC1	8.9*	-8	-1.2	13	-10
O=C(COc1ccccc1F)N1c2ccccc2CCc2ccccc21	3	1	-0.79	15	-6
CCc1ccc(-c2cn(-c3nc(C)cc(C)n3)c(=N)o2)cc1	0	-6	-0.5	9	-28
CC(=O)N1NC(=Nc2ccccc2)SC1(C)C	0	/	/	/	/
S=c1sc(SCCOc2ccccc2)nn1-c1ccccc1	4	-1	-0.28	93*	-44
NC(=O)c1sc2nc(-c3ccco3)ccc2c1N	2	-24	-0.56	37	53*
CCCn1c(SC(C(=O)Nc2cccc(OC)c2)c2ccccc2)nc2ccccc2c1=O (centres undefined)	5	-1	-0.09	15	-40
CCN(CC)c1ccc(/C=C2/C(=O)ON=C2C)cc1	1	40*	-0.52	13	-34
COc1ccc(N2C(=O)[C@@H]3Cc4ccccc4CN3C2=O)cc1	1	-6	0.48	32*	-1
COc1ccccc1NC(=O)c1ccc(NC(=O)COC(=O)C2CCCCC2)cc1	1	-7	-0.55	49*	-29
CC1=C/C(=N\OS(=O)(=O)c2ccccc2)C(C(C)C)=CC1=O	0	-12	-2.2	5	100*
Cc1ccc(-n2nc(C)c(/C=N/NC(=O)c3cccnc3)c2Cl)cc1	1	-7	-0.3	13	-9
O=C(NC(=S)Nc1cccc(Cl)c1N1CCOCC1)c1cccs1	3	/	/	/	/
O=S(=O)(c1ccc(Br)s1)N1CCC(Cc2ccccc2)CC1	1	-2	-0.24	1	18
CC(OC(=O)Cc1coc2ccc3ccccc3c12)C(=O)Nc1ncc(Cl)cc1Cl (centres undefined)	4	0	-0.7	7	-1
C/C=C/c1ccc(OCCCCN2CCN(CC)CC2)c(OC)c1	-1	/	/	/	/
Cc1cccc(OCCN2CSC(=S)N(C)C2)c1	0	8	-2.7	4	67*
Cc1ccc(-c2csc(NC(=O)COC(=O)c3cccc(S(=O)(=O)N4CCOCC4)c3)n2)cc1	4	-9	-0.42	28*	15

Screening results deposited in PubChem BioAssay by several laboratories.
